Assay results of several laboratories.
Protocols differ between the studies behind these lines. pEC50, pIC50: −log10 of the molar value. Values after ≈ are worked out from the molar mass of the structure shown.

Compound | organism | test | test system | setting | measurement | value
CNC(=S)NN=Cc1ccc(OC)c(OC)c1 | Leishmania major | parasite growth | J774.A1 | 72 h, intracellular, amastigote | pIC50 | 4.22
C/C(=N\CCNCC/N=C(\C)c1c(O)c2ccccc2oc1=O)c1c(O)c2ccccc2oc1=O | Aspergillus glaucus | microbial growth, broth dilution | – | 48 h | MIC | 31.2 µg/mL
C=C[C@]1(C)C[C@@H](OC(=O)CS[C@@H]2C[C@H]3CC[C@@H](C2)N3C)[C@]2(C)[C@H](C)CC[C@]3(CCC(=O)[C@H]32)[C@@H](C)[C@@H]1O | Enterococcus faecalis | microbial growth | – | clinical isolate | MIC90 | > 128 µg/mL
CN1CCN(c2ccc(-c3ccc4c(Nc5ncccn5)cnnc4c3)cc2)CC1 | Leishmania major | parasite growth | – | intracellular, amastigote | pEC50 | < 4.90
[H]/N=C(\N/C(=N/[H])NCCCCCCNC(=N)NC(=N)Nc1ccc(Cl)cc1)Nc1ccc(Cl)cc1 | Enterococcus faecalis | microbial growth | – | – | MIC | 4 µM
Cc1ccc(Nc2cnnc3cc(-c4ccc(N5CCN(C)CC5)cc4)ccc23)cn1 | Leishmania major | parasite growth | – | intracellular, amastigote | pEC50 | < 4.62
CC1(C)S[C@@H]2[C@H](NC(=O)[C@H](N)c3ccccc3)C(=O)N2[C@H]1C(=O)O | Enterococcus faecalis | microbial growth | – | clinical isolate | MIC90 | > 128 µg/mL
COc1ccc(C=NNC(=S)Nc2cccnc2)cc1 | Leishmania major | parasite growth, MTT | – | 72 h, promastigote | pIC50 | 3.00
C/C(=N\C1CCCCC1/N=C(\C)c1c(O)c2ccccc2oc1=O)c1c(O)c2ccccc2oc1=O (centres unmarked) | Aspergillus glaucus | microbial growth, broth dilution | – | 48 h | MIC | 31.2 µg/mL
CCCCCCCCCCCC[N+](C)(C)Cc1ccccc1 | Enterococcus faecalis | microbial growth | – | – | MIC | 63 µM
CC1(C)S[C@@H]2[C@H](NC(=O)[C@H](N)c3ccccc3)C(=O)N2[C@H]1C(=O)O | Enterococcus faecalis | microbial growth, broth dilution | ATCC19433 | 12 h | MIC | 0.5 µg/mL
S=C(NN=Cc1ccc(Br)cc1)Nc1cccnc1 | Leishmania major | parasite growth, MTT | – | 72 h, promastigote | pIC50 | 3.05
CC(=O)N1CCN(c2ccc(OCC3COC(Cn4ccnc4)(c4ccc(Cl)cc4Cl)O3)cc2)CC1 (centres unmarked) | Aspergillus glaucus | microbial growth, broth dilution | – | 48 h | MIC | 7.8 µg/mL
COc1ccc(Nc2cnnc3ccc(-c4cnc(N5CCCN(C)CC5)nc4)cc23)cc1Cl | Leishmania major | parasite growth | – | intracellular, amastigote | pEC50 | < 4.68
CC[C@H]1OC(=O)[C@H](C)[C@@H](O[C@H]2C[C@@](C)(OC)[C@@H](O)[C@H](C)O2)[C@H](C)[C@@H](O[C@@H]2O[C@H](C)C[C@H](N(C)C)[C@H]2O)[C@](C)(O)C[C@@H](C)/C(=N\OCOCCOC)[C@H](C)[C@@H](O)[C@]1(C)O | Enterococcus faecalis | microbial growth, agar dilution | ATCC29212 | – | MIC | 128 µg/mL
Cc1c2c(nn1C)CSCc1cc(n(C)n1)CSc1cc(c3ccccc3c1)OCCCc1c(C(=O)O)n(C)c3c-2c(Cl)ccc13 | Enterococcus faecalis | microbial growth, broth dilution | – | clinical isolate | MIC50 | 25 µM (≈ 16.8 µg/mL)

Compound | organism | test | test system | setting | measurement | value
COc1ccc(Nc2cnnc3ccc(-c4ccc(N5CCN(C)CC5)cc4)cc23)cc1Cl | Leishmania major | parasite growth | – | intracellular, amastigote | pEC50 | < 4.66
CNC(=S)NN=Cc1ccc(C)cc1 | Leishmania major | parasite growth | J774.A1 | 72 h, intracellular, amastigote | pIC50 | 2.96
CN1CCN(c2ccc(-c3ccc4c(Nc5cnccn5)cnnc4c3)cc2)CC1 | Leishmania major | parasite growth | – | intracellular, amastigote | pEC50 | < 4.60
CNC(=S)NN=Cc1ccc(Br)cc1 | Leishmania major | parasite growth | J774.A1 | 72 h, intracellular, amastigote | pIC50 | 4.50
C/C(=N\C(=O)/N=C(\C)c1c(O)c2ccccc2oc1=O)c1c(O)c2ccccc2oc1=O | Aspergillus glaucus | microbial growth, broth dilution | – | 48 h | MIC | 62.5 µg/mL
CN1CCN(c2ccc(-c3ccc4nncc(Nc5cnccn5)c4c3)cc2)CC1 | Leishmania major | parasite growth | – | intracellular, amastigote | pEC50 | < 4.89
CNC(=S)NN=Cc1ccc([N+](=O)[O-])cc1 | Leishmania major | parasite growth, MTT | – | 72 h, promastigote | pIC50 | 3.80
COc1ccc(Nc2cnnc3ccc(-c4ccc(N5CCN(C)CC5)cc4)cc23)nc1 | Leishmania major | parasite growth | – | intracellular, amastigote | pEC50 | < 4.64
CC(=O)NC[C@H]1CN(c2ccc(N3CCOCC3)c(F)c2)C(=O)O1 | Enterococcus faecalis | microbial growth, broth dilution | – | clinical isolate | MIC90 | 1 µg/mL (≈ 2.96 µM)
COc1ccc(Nc2cnnc3cc(-c4cnc(N5CCCN(C)CC5)nc4)ccc23)cc1Cl | Leishmania major | parasite growth | – | intracellular, amastigote | pEC50 | < 5.68
C[C@@H]1[C@H](O)[C@@H](C)/C=C/C=C/C=C/C=C/C=C/C=C/C=C/[C@H](O[C@@H]2O[C@H](C)[C@@H](O)[C@H](N)[C@@H]2O)C[C@@H]2O[C@](O)(C[C@@H](O)C[C@@H](O)[C@H](O)CC[C@@H](O)C[C@@H](O)CC(=O)O[C@H]1C)C[C@H](O)[C@H]2C(=O)O | Aspergillus fumigatus | microbial growth, broth dilution | AF293 | 48 h | MIC | 0.5 µg/mL
C/C(=N\C(=N)/N=C(\C)c1c(O)c2ccccc2oc1=O)c1c(O)c2ccccc2oc1=O | Aspergillus glaucus | microbial growth, broth dilution | – | 48 h | MIC | 125 µg/mL
COc1c(N2C[C@@H]3CCCN[C@@H]3C2)c(F)cc2c(=O)c(C(=O)O)cn(C3CC3)c12 | Enterococcus faecalis | microbial growth, agar dilution | ATCC29212 | – | MIC | 8 µg/mL
CNC(=S)NN=Cc1ccc(F)cc1 | Leishmania major | parasite growth | J774.A1 | 72 h, intracellular, amastigote | pIC50 | 3.50
CN[C@H](CC(C)C)C(=O)N[C@H]1C(=O)N[C@@H](CC(N)=O)C(=O)N[C@H]2C(=O)N[C@H]3C(=O)N[C@H](C(=O)N[C@H](C(=O)O)c4cc(O)cc(O)c4-c4cc3ccc4O)[C@H](O)c3ccc(c(Cl)c3)Oc3cc2cc(c3O[C@@H]2O[C@H](CO)[C@@H](O)[C@H](O)[C@H]2O[C@H]2C[C@](C)(N)[C@H](O)[C@H](C)O2)Oc2ccc(cc2Cl)[C@H]1O | Enterococcus faecalis | microbial growth, broth dilution | – | clinical isolate | MIC90 | 2 µg/mL (≈ 1.38 µM)
COc1ccc(C=NNC(=S)Nc2cccnc2)cc1OC | Leishmania major | parasite growth | J774.A1 | 72 h, intracellular, amastigote | pIC50 | 3.05
